# Assay results gathered from unrelated publications.
# PBRM1 bromodomain: Protein polybromo-1, bromodomain (PBRM1, Homo sapiens, UniProt Q86U86)
# BRD2 BD1: Bromodomain-containing protein 2, BD1 (BRD2, Homo sapiens, UniProt P25440)
# ERBB3: Receptor tyrosine-protein kinase erbB-3 (ERBB3, Homo sapiens, UniProt P21860)
# Abl1: Tyrosine-protein kinase ABL1 (Abl1, Mus musculus, UniProt P00520)
# PBRM1 BD2: Protein polybromo-1, BD2 (PBRM1, Homo sapiens, UniProt Q86U86)
Compound,target,assay,test system,setting,measurement,value
Oc1ccc(-c2nc(-c3ccncc3)c(-c3ccc(F)cc3)[nH]2)cc1,"Protein polybromo-1, BD1 (PBRM1, Homo sapiens, UniProt Q86U86)","thermal stability, DSF",,10 µM,ΔTm,0 °C
O=[N+]([O-])OCC(CO[N+](=O)[O-])O[N+](=O)[O-],"Aldehyde dehydrogenase, mitochondrial (ALDH2, Homo sapiens, UniProt P05091)","enzyme activity, substrate",,,Km,~20 µM
CCC/C=C1\CCn2c1nc(=O)c1c(Cl)cccc12,PBRM1 bromodomain,"thermal stability, DSF",,100 µM,ΔTm,11 °C
CCCCN1CCCn2c1nc1c2c(=O)n(C)c(=O)n1C,"Adenosine receptor A2b (ADORA2B, Homo sapiens, UniProt P29275)","ligand displacement, radioligand",,"10 µM, cell membranes",inhibition,3%
CN(C)C1CCN(CC#Cc2nn(C3CCCC3)c3nc(NCc4ccccc4)ncc23)C1 (stereo not shown),"Insulin receptor (INSR, Homo sapiens, UniProt P06213)","enzyme activity, inhibitor, FRET",,10 µM,inhibition,31%
Cc1cc2c(cc1N1C(=O)c3cccc4c(Cl)ccc(c34)C1=O)n(C)c(=O)n2C,BRD2 BD1,"thermal stability, DSF",,10 µM,ΔTm,0.3 °C
Cc1cnc(Nc2ccc(OCCN3CCCC3)cc2)nc1Nc1cccc(S(=O)(=O)NC(C)(C)C)c1,BRD2 BD1,"thermal stability, DSF",,10 µM,ΔTm,2.4 °C
CCC1=C[C@@H]2CN(C1)Cc1c([nH]c3ccccc13)[C@@](C(=O)OC)(c1cc3c(cc1OC)N(C)[C@H]1[C@@](O)(C(=O)OC)[C@H](OC(C)=O)[C@]4(CC)C=CCN5CC[C@]31[C@@H]54)C2,"Organic cation/carnitine transporter 2 (SLC22A5, Homo sapiens, UniProt O76082)","transporter uptake, inhibitor",HEK293,100 µM,remaining activity,15.3%
Nc1ncnc2occ(-c3ccc(NC(=O)Nc4cc(C(F)(F)F)ccc4F)cc3)c12,ERBB3,"cell-free assay, inhibitor",,20 µM,remaining signal,73%
CCC(/C=C1\CCCn2c1nc(=O)c1c(Cl)cccc12)CC,PBRM1 bromodomain,"thermal stability, DSF",,100 µM,ΔTm,5.82 °C
C[S+]([O-])c1ccc(-c2nc(-c3ccncc3)c(-c3ccc(F)cc3)[nH]2)cc1 (stereo not shown),PBRM1 bromodomain,"thermal stability, DSF",,10 µM,ΔTm,1.33 °C
Cc1cnc(NC2CCOCC2)nc1-n1cnc(C(=O)NC(CN)c2cc(F)cc(Cl)c2)c1 (stereo not shown),Abl1,"enzyme activity, inhibitor, radiometric",,1 µM,remaining activity,99%
CCC(CC)CC1CCn2c1nc(=O)c1c(Cl)cccc12 (racemic),PBRM1 BD2,"thermal stability, DSF",,100 µM,ΔTm,2.66 °C
Cc1ccc(C(=O)Nc2ccc(CN3CCN(C)CC3)c(C(F)(F)F)c2)cc1C#Cc1cnc2cccnn12,ERBB3,"enzyme activity, inhibitor",,23.5 nM,remaining activity,82%
CC/C=C1\CCn2c1nc(=O)c1c(Cl)cccc12,PBRM1 BD2,"thermal stability, DSF",,100 µM,ΔTm,-0.23 °C
Cc1ccc(NC(=O)c2ccc(C)c(C(F)(F)F)c2)cc1C#Cc1nn(C2CCC(O)CC2)c2ncnc(N)c12 (stereo not shown),Abl1,cell-free assay,,10 µM,remaining signal,-2%
CC(C)(C)C/C=C1\CCn2c1nc(=O)c1c(Cl)cccc12,PBRM1 bromodomain,"thermal stability, DSF",,100 µM,ΔTm,7.06 °C
NS(=O)(=O)c1ccc(Nc2nc(-c3ccc(F)cc3)c3ccccc3n2)cc1,BRD2 BD1,"binding, competition with immobilised ligand",,1 µM,remaining binding,4%
O=c1nc2n(c3cccc(Cl)c13)CC/C2=C\c1ccccc1,PBRM1 BD2,"thermal stability, DSF",,100 µM,ΔTm,-6.11 °C
CCCOc1ccc(OC)c(F)c1C(=O)c1ccc(C(=O)N[C@@H]2CNC[C@H]2NC(=O)c2ccc3[nH]ncc3c2)cc1,Abl1,"enzyme activity, inhibitor",,10 µM,remaining activity,63%
CCC(/C=C1\CCn2c1nc(=O)c1c(Cl)cccc12)CC,PBRM1 bromodomain,"thermal stability, DSF",,100 µM,ΔTm,10.3 °C
O=C(O)c1cccc(NC(c2ccccc2)c2ccc3ccccc3c2O)c1 (stereo not shown),"CAAX prenyl protease 2 (Homo sapiens, UniProt Q9Y256)","enzyme activity, inhibitor",,10 µM,remaining activity,< 40%
